Reference: ChEMBL document CHEMBL1152865, “Synthesis and antimycobacterial activities of novel 6-nitroquinolone-3-carboxylic acids” (Eur J Med Chem, 2009)
Converted amounts (≈) assume the structure as drawn.

Assays:
[1] = Cytotoxicity against african green monkey Vero cells after 72 hrs by MTT assay; type: cell-based; settings: chlorocebus sabaeus
Method in brief: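 Cells exposed to compound for 72 h; viability from cellular MTT conversion to formazan; CC50 derived.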

[2] = system: Mycolicibacterium smegmatis; assay: Antibacterial activity against Mycobacterium smegmatis ATCC 14468 by agar dilution method; type: functional
Method in brief: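 Agar dilution on Middlebrook 7H11 agar with OADC supplement, following an NCCLS-type procedure; MIC read in duplicate.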

[3] = system: Mycobacterium tuberculosis; assay: Antibacterial activity against Mycobacterium tuberculosis H37Rv by agar dilution method; type: functional
Method in brief: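 Agar dilution in Middlebrook 7H11 agar supplemented with OADC, following an approach similar to NCCLS guidance. MIC determined in duplicate.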

[4] = Inhibition of Mycobacterium smegmatis DNA gyrase assessed as inhibition of relaxed circular pUC18 supercoiling activity by agarose gel electrophoresis; design: species or system Mycolicibacterium smegmatis
Method in brief: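 Gyrase purified from M. smegmatis, pre-incubated with compound in DMSO. Then 400 ng relaxed pUC18 added in 35 mM Tris-HCl pH 7.5, 5 mM MgCl2, 25 mM potassium glutamate, 2 mM spermidine, 2 mM ATP, BSA, yeast tRNA and 5% glycerol. Incubated 30 min at 37 °C; read-out by agarose gel electrophoresis. Ciprofloxacin and 5% DMSO reactions run as controls.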

Mus musculus [5] = assay: Phototoxicity in Swiss albino mouse exposed to 4 hrs of 18 J/cm'2 UV light irradiation assessed as ear thickness at 140 mg/kg, po after 96 hrs; type: organism-based; design: dose 140 mg/kg, route oral; settings: in vivo
Method in brief: (§1)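 Female Swiss albino mice about 2 months old, 20-25 g, fasted at least 18 h, six per group. Single oral gavage of 140 mg/kg; vehicle 0.5% aqueous sodium carboxymethylcellulose at 10 ml/kg; lomefloxacin HCl 140 mg/kg as positive control. UVA for 4 h (about 18 J/cm²) from dosing. Both ears scored for erythema, edema and thickness pre-dose, at 4 h, and at about 24, 48, 72 and 96 h.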

Mus musculus [6] = assay: Phototoxicity in Swiss albino mouse exposed to 4 hrs of 18 J/cm'2 UV light irradiation assessed as erythema at 140 mg/kg, po after 96 hrs; type: organism-based; design: dose 140 mg/kg, route oral; settings: in vivo; method in brief: as §1
Mus musculus [7] = assay: Phototoxicity in Swiss albino mouse exposed to 4 hrs of 18 J/cm'2 UV light irradiation assessed as erythema at 140 mg/kg, po; type: organism-based; design: dose 140 mg/kg, route oral; settings: in vivo; method in brief: as §1
Mus musculus [8] = assay: Phototoxicity in Swiss albino mouse exposed to 4 hrs of 18 J/cm'2 UV light irradiation assessed as erythema at 140 mg/kg, po after 48 hrs; type: organism-based; design: dose 140 mg/kg, route oral; settings: in vivo; method in brief: as §1
Mus musculus [9] = assay: Phototoxicity in Swiss albino mouse exposed to 4 hrs of 18 J/cm'2 UV light irradiation assessed as ear thickness at 140 mg/kg, po after 24 hrs; type: organism-based; design: dose 140 mg/kg, route oral; settings: in vivo; method in brief: as §1
Mus musculus [10] = assay: Phototoxicity in Swiss albino mouse exposed to 4 hrs of 18 J/cm'2 UV light irradiation assessed as erythema at 140 mg/kg, po after 24 hrs; type: organism-based; design: dose 140 mg/kg, route oral; settings: in vivo; method in brief: as §1
Mus musculus [11] = assay: Phototoxicity in Swiss albino mouse exposed to 18 J/cm'2 UV light irradiation assessed as ear thickness at 140 mg/kg, po; type: organism-based; design: dose 140 mg/kg, route oral; settings: in vivo; method in brief: as §1
Mus musculus [12] = assay: Phototoxicity in Swiss albino mouse exposed to 4 hrs of 18 J/cm'2 UV light irradiation assessed as erythema at 140 mg/kg, po after 72 hrs; type: organism-based; design: dose 140 mg/kg, route oral; settings: in vivo; method in brief: as §1
[13] = system: Mycobacterium tuberculosis; assay: Antimycobacterial activity against Mycobacterium tuberculosis ATCC 35801 infected in CD1 mouse assessed as bacterial load in lungs at 50 mg/kg, ip administered 10 days postinfection for 10 days measured after 35 days of infection; type: functional; settings: route intraperitoneal
Method in brief: (§2)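 Six-week-old female CD-1 mice, six per group, infected intravenously via the caudal vein with approximately 10⁷ viable M. tuberculosis ATCC 35801. Intraperitoneal treatment ran days 10–20 post-infection. At day 35, spleen and right lung were homogenized, serially 10-fold diluted and plated on 7H10 agar, incubated 37 °C, 4 weeks. Log CFU compared with vehicle-treated controls.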

Mus musculus [14] = assay: Phototoxicity in Swiss albino mouse assessed as erythema at 140 mg/kg, po after 4 hrs of 18 J/cm'2 UV light irradiation; type: organism-based; design: dose 140 mg/kg, route oral; settings: in vivo; method in brief: as §1
Mus musculus [15] = assay: Phototoxicity in Swiss albino mouse assessed as ear thickness at 140 mg/kg, po measured after 4 hrs of 18 J/cm'2 UV light irradiation; type: organism-based; design: dose 140 mg/kg, route oral; settings: in vivo; method in brief: as §1
Mus musculus [16] = assay: Phototoxicity in Swiss albino mouse exposed to 4 hrs of 18 J/cm'2 UV light irradiation assessed as ear thickness at 140 mg/kg, po after 72 hrs; type: organism-based; design: dose 140 mg/kg, route oral; settings: in vivo; method in brief: as §1
[17] = system: Mycobacterium tuberculosis; assay: Antimycobacterial activity against Mycobacterium tuberculosis ATCC 35801 infected in CD1 mouse assessed as bacterial load in spleen at 50 mg/kg, ip administered 10 days postinfection for 10 days measured after 35 days of infection; type: functional; settings: route intraperitoneal; method in brief: as §2
Mus musculus [18] = assay: Phototoxicity in Swiss albino mouse exposed to 4 hrs of 18 J/cm'2 UV light irradiation assessed as ear thickness at 140 mg/kg, po after 48 hrs; type: organism-based; design: dose 140 mg/kg, route oral; settings: in vivo; method in brief: as §1
[19] = system: Mycobacterium tuberculosis; assay: Antimycobacterial activity against Mycobacterium tuberculosis ATCC 35801 infected in CD1 mouse assessed as bacterial load in spleen at 25 mg/kg, ip administered 10 days postinfection for 10 days measured after 35 days of infection; type: functional; settings: route intraperitoneal; method in brief: as §2
[20] = system: Mycobacterium tuberculosis; assay: Antimycobacterial activity against Mycobacterium tuberculosis ATCC 35801 infected in CD1 mouse assessed as bacterial load in lungs at 25 mg/kg, ip administered 10 days postinfection for 10 days measured after 35 days of infection; type: functional; settings: route intraperitoneal; method in brief: as §2

Compound | CC50 at 72 h [1] [µM] | MIC [2] [µM] | MIC [3] [µM] | IC50 [4] [µg/mL] | Activity (Mus musculus [5]) [mm] | Activity (Mus musculus [6]) | Activity (Mus musculus [7]) | Activity (Mus musculus [8]) | Activity (Mus musculus [9]) [mm] | Activity (Mus musculus [10]) | Activity (Mus musculus [11]) [mm] | Activity (Mus musculus [12]) | log10cfu [13] | Activity (Mus musculus [14]) | Activity (Mus musculus [15]) [mm] | Activity (Mus musculus [16]) [mm] | log10cfu [17] | Activity (Mus musculus [18]) [mm] | log10cfu [19] | log10cfu [20]
Cc1onc(-c2c(F)cccc2F)c1C(=O)N1CCN(c2cc3c(cc2[N+](=O)[O-])c(=O)c(C(=O)O)cn3C(C)(C)C)CC1 | 105 | 10.5 (≈ 6.25 µg/mL) | 2.62 (≈ 1.56 µg/mL) | 30 (≈ 50.4 µM) |  |  |  |  |  |  |  |  |  |  |  |  |  |  |  | 
O=C(O)c1cn(-c2ccc(F)cc2)c2cc(N3CCN(C(=O)C4COc5ccccc5O4)CC3)c([N+](=O)[O-])cc2c1=O (stereo not drawn) | 54.4 | 10.9 (≈ 6.25 µg/mL) | 2.72 (≈ 1.56 µg/mL) | 30 (≈ 52.2 µM) |  |  |  |  |  |  |  |  |  |  |  |  |  |  |  | 
O=C(O)c1cn2c(n1)CN(c1cc3c(cc1[N+](=O)[O-])c(=O)c(C(=O)O)cn3C1CC1)CC2 | 142 | 7.12 (≈ 3.13 µg/mL) | 1.78 (≈ 0.782 µg/mL) |  |  |  |  |  |  |  |  |  |  |  |  |  |  |  |  | 
O=C(O)c1cn(C2CC2)c2cc(N3CCN(Cc4ccc5c(c4)OCO5)CC3)c([N+](=O)[O-])cc2c1=O | 127 | 0.79 (≈ 0.389 µg/mL) | 0.08 (≈ 0.0394 µg/mL) | 30 (≈ 60.9 µM) | 0.29 | Non-toxic | Non-toxic | Non-toxic | 0.28 | Non-toxic | 0.25 | Non-toxic | 5.21 | Non-toxic | 0.27 | 0.31 | 4.87 | 0.28 |  | 
O=C(O)c1cn(C2CC2)c2cc(N3CCN(C(=O)c4ccco4)CC3)c([N+](=O)[O-])cc2c1=O | 111 | 1.39 (≈ 0.629 µg/mL) | 0.69 (≈ 0.312 µg/mL) | 30 (≈ 66.3 µM) |  |  |  |  |  |  |  |  |  |  |  |  |  |  |  | 
CC1CN(c2cc3c(cc2[N+](=O)[O-])c(=O)c(C(=O)O)cn3-c2ccc(F)cc2)CC(C)O1 (stereo not drawn) | 70.8 | 14.2 (≈ 6.25 µg/mL) | 3.53 (≈ 1.56 µg/mL) | 20 (≈ 45.3 µM) |  |  |  |  |  |  |  |  |  |  |  |  |  |  |  | 
O=C(O)c1cn(C2CC2)c2cc(N3CCC(O)(c4ccc(Cl)cc4)CC3)c([N+](=O)[O-])cc2c1=O | 129 | 3.22 (≈ 1.56 µg/mL) | 0.81 (≈ 0.392 µg/mL) | 5 (≈ 10.3 µM) |  |  |  |  |  |  |  |  |  |  |  |  |  |  |  | 
O=C(O)c1cn(C2CC2)c2cc(N3CCC(N4CCCCC4)CC3)c([N+](=O)[O-])cc2c1=O | 142 | 1.77 (≈ 0.78 µg/mL) | 0.43 (≈ 0.189 µg/mL) | 20 (≈ 45.4 µM) | 0.28 | Non-toxic | Non-toxic | Non-toxic | 0.26 | Non-toxic | 0.24 |  |  | Non-toxic | 0.26 | 0.29 |  | 0.26 |  | 
CN1CCN(c2cc3c(cc2[N+](=O)[O-])c(=O)c(C(=O)O)cn3C2CC2)CC1c1ccccc1 (stereo not drawn) | 136 | 0.87 (≈ 0.39 µg/mL) | 0.2 (≈ 0.0897 µg/mL) | 30 (≈ 66.9 µM) | 0.34 | Non-toxic | Non-toxic | Non-toxic | 0.3 |  | 0.3 | Non-toxic |  | Non-toxic | 0.31 | 0.32 |  | 0.32 |  | 
COc1c(N2CCNC(C)C2)c(F)cc2c(=O)c(C(=O)O)cn(C3CC3)c12 (stereo not drawn) [GATIFLOXACIN] | > 155 | 2.08 (≈ 0.781 µg/mL) | 1.04 (≈ 0.39 µg/mL) |  |  |  |  |  |  |  |  |  | 6.02 |  |  |  | 6.92 |  |  | 
NNC(=O)c1ccncc1 [ISONIAZID] | > 456 | 45.6 (≈ 6.25 µg/mL) | 0.36 (≈ 0.0494 µg/mL) |  |  |  |  |  |  |  |  |  |  |  |  |  |  |  | 4.71 | 5.86
CCn1cc(C(=O)O)c(=O)c2cc(F)c(N3CCNC(C)C3)c(F)c21 (stereo not drawn) [LOMEFLOXACIN] |  |  |  |  | 0.6 | Toxic | Non-toxic | Toxic | 0.48 | Toxic | 0.31 | Toxic |  | Toxic | 0.4 | 0.64 |  | 0.53 |  | 
